{"data": "Measurements gathered from unrelated publications", "target": "Mitogen-activated protein kinase 15 (MAPK15, Homo sapiens, UniProt Q8TD08)", "One construct used (Q8TD08 1-544)": "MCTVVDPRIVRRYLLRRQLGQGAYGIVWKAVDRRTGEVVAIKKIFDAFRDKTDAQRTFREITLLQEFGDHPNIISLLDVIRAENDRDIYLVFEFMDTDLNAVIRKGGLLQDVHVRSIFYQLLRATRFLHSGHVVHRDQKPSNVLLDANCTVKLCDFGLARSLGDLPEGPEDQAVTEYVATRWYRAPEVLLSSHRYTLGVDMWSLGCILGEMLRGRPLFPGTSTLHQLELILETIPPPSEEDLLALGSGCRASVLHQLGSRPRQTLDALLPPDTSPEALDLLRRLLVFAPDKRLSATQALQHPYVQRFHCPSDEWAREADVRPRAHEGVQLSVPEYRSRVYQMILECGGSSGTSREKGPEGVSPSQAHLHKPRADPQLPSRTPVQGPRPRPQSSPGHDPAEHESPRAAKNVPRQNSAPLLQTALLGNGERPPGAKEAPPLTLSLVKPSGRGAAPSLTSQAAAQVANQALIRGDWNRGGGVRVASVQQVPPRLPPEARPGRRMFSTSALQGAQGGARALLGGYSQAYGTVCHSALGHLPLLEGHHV", "note": "Lines come from different studies, so protocols differ."}
{"Compound": "Nc1ncc2c(n1)-c1c([nH]c3ccc(C#CC4CC4)cc13)CCCC2", "assay": "binding, competition with immobilised ligand", "conditions": "1 µM", "remaining binding": "100%"}
{"Compound": "C[C@@H](c1ccc(-n2cnc3c(N)ncnc32)cc1)N1CCc2nn(C)c(Cc3ccccc3)c2C1=O", "assay": "binding, competition with immobilised ligand", "conditions": "0.1 µM", "remaining binding": "88%"}
{"Compound": "CCCCN(CCCC)C(=O)CN1C[C@H](c2cc(OC)c3c(c2)OCO3)[C@@H](C(=O)O)[C@@H]1CC(C)(C)CCC", "assay": "cell-free assay, competition with immobilised ligand", "conditions": "1 µM", "remaining binding": "100%"}
{"Compound": "C[C@@H]1CCN(c2nccc(-c3cnn4ncccc34)n2)C1", "assay": "binding", "conditions": "1 µM", "remaining binding": "49%"}
{"Compound": "CS(=O)(=O)N1CCCC(NC(=O)[C@H](CCC2CCCCC2)NC(=O)c2ccc(CNC(=O)c3cnc4ccccn34)cc2)C1 (stereo partly shown)", "assay": "cell-free assay, competition with immobilised ligand", "conditions": "0.1 µM", "remaining binding": "100%"}
{"Compound": "F[C@@H]1CCN(c2nccc(-c3cnn4ncccc34)n2)C1", "assay": "binding", "conditions": "1 µM", "remaining binding": "66%"}
{"Compound": "O=C(O)c1cc(-c2ccc(C3CCNCC3)cc2)c2ccc(-c3ccc(C(F)(F)F)cc3)cc2c1", "assay": "cell-free assay, competition with immobilised ligand", "conditions": "1 µM", "remaining binding": "100%"}
{"Compound": "COc1ncc2cc3ccccc3nc2c1C#N", "assay": "cell-free assay, competition with immobilised ligand", "conditions": "5 µM", "remaining binding": "91%"}
{"Compound": "COc1cnc(Nc2cccc(S(N)(=O)=O)c2)nc1N1CCN(c2ccccc2)CC1", "assay": "binding, competition with immobilised ligand", "conditions": "1 µM", "remaining binding": "100%"}
{"Compound": "C=CC(=O)N1CCC(C(=O)NCC(=O)N2CCN(c3nc(-c4cnc(N)nc4C(F)F)nc(N4CCOCC4)n3)CC2)CC1", "assay": "binding, competition with immobilised ligand", "conditions": "1 µM", "remaining binding": "97%"}
{"Compound": "COc1ccc2cc(OCC3(C(=O)O)CN(C(=O)c4ccc(F)cc4)C3)ccc2c1", "assay": "cell-free assay, competition with immobilised ligand", "conditions": "1 µM", "remaining binding": "74%"}
{"Compound": "O=C(Nc1c[nH]nc1C(=O)NC1CCNCC1)c1cc(F)cc(F)c1", "assay": "binding, competition with immobilised ligand", "conditions": "1 µM", "remaining binding": "75%"}
{"Compound": "CN(C)c1nccc(-c2cnc3ncccn23)n1", "assay": "binding", "conditions": "1 µM", "remaining binding": "50%"}
{"Compound": "O=C(c1ccc(Nc2ncc(Cl)c(-c3ccc(Cl)s3)n2)cc1)N1CCC(N2CCCC2)CC1", "assay": "binding, competition with immobilised ligand", "conditions": "1 µM", "remaining binding": "3.8%"}
{"Compound": "O=S(=O)(NC1CCC(c2cc(F)ccc2F)(S(=O)(=O)c2ccc(Cl)cc2)CC1)C(F)(F)F (stereo not shown)", "assay": "cell-free assay, competition with immobilised ligand", "conditions": "1 µM", "remaining binding": "94%"}
{"Compound": "O=C(NCCCN1CCOCC1)c1ccc(Nc2ncc(Cl)c(-c3ccc(Cl)s3)n2)cc1", "assay": "binding, competition with immobilised ligand", "conditions": "1 µM", "remaining binding": "1.2%"}
{"Compound": "CN(C)c1nccc(-c2cnn3ncccc23)n1", "assay": "binding", "conditions": "1 µM", "remaining binding": "51%"}
{"Compound": "C[C@H](NC(=O)c1cnc2n1[C@](C)(Cc1ccc(C#N)cc1)C(=O)N2c1cc(Cl)c(F)c(Cl)c1)C(=O)NC1(c2ccccn2)CC1", "assay": "cell-free assay, competition with immobilised ligand", "conditions": "1 µM", "remaining binding": "100%"}
{"Compound": "Cc1cnn2ncc(-c3ccnc(N(C)C)n3)c2c1", "assay": "binding", "conditions": "1 µM", "remaining binding": "83%"}
{"Compound": "FC(F)(F)Oc1cccc(-c2cnc3ccc(-c4ccncc4)nn23)c1", "assay": "cell-free assay, competition with immobilised ligand", "conditions": "5 µM", "remaining binding": "48%"}
{"Compound": "O=C(c1ccc(Nc2nccc(-c3cc4ccccc4s3)n2)cc1)N1CCC(N2CCCC2)CC1", "assay": "binding, competition with immobilised ligand", "conditions": "1 µM", "remaining binding": "49%"}
{"Compound": "N[C@H]1CCN(c2nccc(-c3cnn4ncccc34)n2)C1", "assay": "binding", "conditions": "1 µM", "remaining binding": "93%"}
